Experiment [1] concerns the target Serine/threonine-protein kinase pim-1 (Homo sapiens) (UniProt P11309). The experiment in a line: Competitive binding affinity to PIM1 (unknown origin) at 10 uM in presence of ATP relative to control.
For experiment [2], the target named is Glycogen synthase kinase-3 alpha (Homo sapiens, UniProt P49840). The experiment in a line: Competitive binding affinity to GSK3alpha (unknown origin) at 10 uM in presence of ATP relative to control. Summed up:
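In vitro ATP-site competition binding format, run as one member of a diverse 128-kinase profiling panel. Each compound was tested at a single concentration across the whole panel.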

Experiment [3] has as its target Serine/threonine-protein kinase MRCK alpha (Homo sapiens) (UniProt Q5VT25). The experiment in a line: Competitive binding affinity to MRCKA (unknown origin) at 10 uM in presence of ATP relative to control. Put shortly: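 In vitro ATP-site competition binding assay across a diverse panel of 128 kinases, with compound tested at a single concentration. Kinase selectivity scores (S15) were calculated from the panel profiles.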

Experiment [4] relates to Fibroblast growth factor receptor 3 (Homo sapiens), P22607 [G697C]. Briefly: Competitive binding affinity to FGFR3 G697C mutant (unknown origin) at 10 uM in presence of ATP relative to control. Put shortly: (§1)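 In vitro ATP-site competition binding assay, part of profiling against a diverse panel of 128 kinases. Each compound was tested at a single concentration of 10 µM. Kinome selectivity was summarized as S15 selectivity scores.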

Experiment [5] relates to Epidermal growth factor receptor (Homo sapiens), P00533 [L861Q]. The experiment in a line: Competitive binding affinity to EGFR L861Q mutant (unknown origin) at 10 uM in presence of ATP relative to control. Put shortly:
as §1

Experiment [6] addresses T1, Atypical kinase COQ8B, mitochondrial (Homo sapiens) (UniProt Q96D53).
T1 sequence (whole entry): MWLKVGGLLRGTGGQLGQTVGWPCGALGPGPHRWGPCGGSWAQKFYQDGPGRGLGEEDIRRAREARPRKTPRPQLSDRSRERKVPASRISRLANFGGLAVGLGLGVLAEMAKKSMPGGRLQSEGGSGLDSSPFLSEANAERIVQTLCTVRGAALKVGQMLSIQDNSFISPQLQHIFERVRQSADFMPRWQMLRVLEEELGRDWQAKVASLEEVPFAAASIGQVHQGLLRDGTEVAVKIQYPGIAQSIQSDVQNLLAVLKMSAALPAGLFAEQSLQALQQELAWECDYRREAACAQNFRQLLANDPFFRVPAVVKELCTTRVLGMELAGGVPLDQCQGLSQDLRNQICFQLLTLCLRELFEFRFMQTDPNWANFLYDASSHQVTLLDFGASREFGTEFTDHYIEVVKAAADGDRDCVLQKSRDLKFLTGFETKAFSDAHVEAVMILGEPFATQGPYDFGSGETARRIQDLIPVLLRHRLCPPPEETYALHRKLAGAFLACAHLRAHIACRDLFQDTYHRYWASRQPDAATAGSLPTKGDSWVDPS
Briefly: Competitive binding affinity to ADCK4 (unknown origin) at 10 uM in presence of ATP relative to control.

Experiment [7] has as its target T2, Dual specificity mitogen-activated protein kinase kinase 3 (Homo sapiens) (UniProt P46734).
T2 sequence (whole entry): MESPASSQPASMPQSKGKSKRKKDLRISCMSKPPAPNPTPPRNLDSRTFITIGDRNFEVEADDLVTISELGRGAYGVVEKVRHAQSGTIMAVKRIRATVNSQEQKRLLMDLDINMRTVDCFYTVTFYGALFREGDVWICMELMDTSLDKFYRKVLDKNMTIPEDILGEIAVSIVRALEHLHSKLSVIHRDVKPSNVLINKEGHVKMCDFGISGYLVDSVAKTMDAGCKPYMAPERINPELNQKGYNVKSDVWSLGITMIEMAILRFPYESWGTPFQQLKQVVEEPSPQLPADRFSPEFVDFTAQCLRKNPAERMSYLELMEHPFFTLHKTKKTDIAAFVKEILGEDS
The experiment in a line: Competitive binding affinity to MEK3 (unknown origin) at 10 uM in presence of ATP relative to control.

Experiment [8] deals with T3, Myosin-IIIb (Homo sapiens) (UniProt Q8WXR4).
T3 sequence (whole entry): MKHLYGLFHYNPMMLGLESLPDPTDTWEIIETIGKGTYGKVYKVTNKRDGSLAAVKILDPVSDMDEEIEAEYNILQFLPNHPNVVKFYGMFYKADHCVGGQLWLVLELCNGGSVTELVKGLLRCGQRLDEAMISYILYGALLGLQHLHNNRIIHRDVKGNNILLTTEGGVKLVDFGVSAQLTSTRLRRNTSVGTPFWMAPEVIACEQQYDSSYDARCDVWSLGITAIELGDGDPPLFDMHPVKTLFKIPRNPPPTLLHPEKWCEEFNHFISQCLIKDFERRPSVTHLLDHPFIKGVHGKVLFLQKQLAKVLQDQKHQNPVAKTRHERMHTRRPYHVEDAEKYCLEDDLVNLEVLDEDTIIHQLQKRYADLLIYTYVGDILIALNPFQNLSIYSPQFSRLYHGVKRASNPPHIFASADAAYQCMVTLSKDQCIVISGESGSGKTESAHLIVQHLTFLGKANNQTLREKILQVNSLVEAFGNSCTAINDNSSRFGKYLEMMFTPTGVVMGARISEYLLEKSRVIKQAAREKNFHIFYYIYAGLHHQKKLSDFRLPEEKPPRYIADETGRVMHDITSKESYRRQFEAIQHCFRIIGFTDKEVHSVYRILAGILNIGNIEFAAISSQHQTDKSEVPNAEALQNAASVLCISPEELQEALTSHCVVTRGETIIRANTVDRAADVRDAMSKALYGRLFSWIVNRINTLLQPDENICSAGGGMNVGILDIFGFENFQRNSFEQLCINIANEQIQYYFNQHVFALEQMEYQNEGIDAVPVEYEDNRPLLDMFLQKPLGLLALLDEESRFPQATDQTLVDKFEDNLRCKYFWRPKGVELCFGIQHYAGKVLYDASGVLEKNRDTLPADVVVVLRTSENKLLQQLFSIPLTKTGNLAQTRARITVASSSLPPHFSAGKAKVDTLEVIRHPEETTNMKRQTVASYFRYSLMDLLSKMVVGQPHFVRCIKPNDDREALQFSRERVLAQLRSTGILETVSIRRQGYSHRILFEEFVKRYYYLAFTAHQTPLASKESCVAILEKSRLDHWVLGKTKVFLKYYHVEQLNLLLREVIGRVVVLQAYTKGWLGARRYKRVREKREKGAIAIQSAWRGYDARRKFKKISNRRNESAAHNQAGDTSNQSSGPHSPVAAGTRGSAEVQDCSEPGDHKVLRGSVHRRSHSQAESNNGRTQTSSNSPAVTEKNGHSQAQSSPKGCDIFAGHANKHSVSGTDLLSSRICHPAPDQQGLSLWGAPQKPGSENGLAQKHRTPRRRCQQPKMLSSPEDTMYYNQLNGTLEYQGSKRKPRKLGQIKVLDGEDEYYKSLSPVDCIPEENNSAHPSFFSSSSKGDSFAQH
Briefly: Competitive binding affinity to MYO3B (unknown origin) at 10 uM in presence of ATP relative to control.

SMILES strings stand for the structures.

By inhibition is commonly meant the relative decrease from the control value, in per cent.

With `O[C@H]1CC[C@H](Nc2nccc(-c3n[nH]c4ccccc34)n2)CC1`, the inhibition in experiment [1] is 99%; in experiment [2], 97%; in experiment [3], below 50%; in experiment [4], below 50%; in experiment [5] it was below 50%; in experiment [6], 74%.

`O[C@H]1CC[C@H](Nc2nccc(-n3ccc4ccccc43)n2)CC1`: the inhibition in experiment [1] is 76%; in experiment [2], 91%; in experiment [3] it was below 50%; in experiment [4], below 50%; in experiment [7], 93%; in experiment [5], below 50%. Moreover, the inhibition is below 50% in experiment [8] and 76% in experiment [6].

For `O[C@H]1CC[C@H](Nc2nccc(-n3ncc4ccccc43)n2)CC1`, the inhibition in experiment [1] is 96%; in experiment [2] it was 99%; in experiment [3], below 50%; in experiment [4], below 50%; in experiment [7] it was 95%; in experiment [5], below 50%. In addition, the inhibition in experiment [8] was below 50%; in experiment [6], 79%.

On to `O[C@H]1CC[C@H](Nc2nccc(-n3nnc4ccccc43)n2)CC1`, for which the inhibition in experiment [1] was 87%; in experiment [2] it was 100%; in experiment [3] it was below 50%; in experiment [4], below 50%; in experiment [7] it was 97%; in experiment [5], below 50%. In addition, the inhibition in experiment [8] is below 50%; in experiment [6], 70%.

Turning to `CS(=O)(=O)CCCOc1cccc2c1ccn2-c1ccnc(N[C@H]2CC[C@H](C(=O)N3CCC(O)CC3)CC2)n1`, the inhibition in experiment [2] and in experiment [6] was above 85% each time.

Source of the values: ChEMBL document CHEMBL2424622, “Development of amino-pyrimidine inhibitors of c-Jun N-terminal kinase (JNK): kinase profiling guided optimization of a 1,2,3-benzotriazole lead” (Bioorg Med Chem Lett, 2013).
